# Laboratory results reported in publication PMC3040319 (Pharmaceutical Research, 2010).
# Where two headings read alike, the source gives them in different places. Marks after values point to notes of the source that are not given here.
# Tests used:
# [1] = biological target: T1, mouse Oct1 (Mus musculus, UniProt O08966); assay: Cellular accumulation of platinum in HEK-mOct1 cells; type: in vitro ADME; conditions: 10 μM, 1 h
# T1 sequence (O08966 1-556): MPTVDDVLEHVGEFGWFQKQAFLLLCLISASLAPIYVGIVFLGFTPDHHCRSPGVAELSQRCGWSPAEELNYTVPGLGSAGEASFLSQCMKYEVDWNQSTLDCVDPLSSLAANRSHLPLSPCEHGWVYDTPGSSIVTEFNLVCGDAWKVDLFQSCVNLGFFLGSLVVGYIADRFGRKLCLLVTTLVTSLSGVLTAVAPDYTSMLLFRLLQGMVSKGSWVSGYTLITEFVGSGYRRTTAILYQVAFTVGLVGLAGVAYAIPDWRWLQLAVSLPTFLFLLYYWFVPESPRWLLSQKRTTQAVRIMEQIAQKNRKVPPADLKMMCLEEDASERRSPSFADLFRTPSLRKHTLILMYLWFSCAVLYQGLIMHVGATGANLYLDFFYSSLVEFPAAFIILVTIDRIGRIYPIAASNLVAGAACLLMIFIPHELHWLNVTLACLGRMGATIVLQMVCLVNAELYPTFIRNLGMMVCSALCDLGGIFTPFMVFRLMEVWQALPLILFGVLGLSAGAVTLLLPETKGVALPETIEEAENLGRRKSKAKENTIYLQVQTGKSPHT
# In short: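 HEK293 cells stably carrying full-length mouse Oct1 cDNA in pcDNA5/FRT, selected with hygromycin B; the human OCT1 line's construct is not described. Cells grown in DMEM H21 with 10% FBS at 37°C, 5% CO2. Exposed to 10 μM test compound in serum-free medium for 1 h, then washed 3× with ice-cold PBS. Digested in 70% nitric acid at 65°C for ≥2.5 h. Pt measured by ICP-MS, normalised to BCA protein.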
# [2] = test system: primary mouse hepatocytes; type: in vitro ADME
# [3] = test system: genomic DNA; assay: Platinum-DNA adduct formation in primary mouse hepatocytes; type: cell-based
# In short: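 Attached wild-type or Oct1-/- mouse hepatocytes were exposed to 10 μM test compound for 1 h at 37°C in serum-free medium, with or without OCT1 inhibitor. Cells were then washed with ice-cold PBS. Genomic DNA was kit-purified. DNA-bound Pt was measured by ICP-MS, and DNA by A260 from the same preparation. Adduct level expressed as pmol Pt/μg DNA.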
# [4] = Tissue accumulation of platinum in Oct1+/+ and Oct1-/- mice; type: in vivo, mouse; conditions: for Brain Normalized platinum / Heart Normalized platinum / Intestine Normalized platinum / Kidney Normalized platinum / Liver Normalized platinum / Muscle Normalized platinum: divided by plasma concentration
# In short: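 Male FVB Oct1+/+ and Oct1-/- mice (8 weeks) were given 8 mg/kg in saline i.v. by tail vein and killed 1 h later. Liver, kidney, heart, lung, brain, intestine, spleen and muscle were snap-frozen. Total Pt was measured by ICP-MS in 10–30 mg tissue and reported as nmol/g tissue; plasma was reported in μM.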
# [5] = Plasma platinum pharmacokinetics in Oct1+/+ and Oct1-/- mice; type: in vivo, mouse; conditions: single i.v. 8 mg/kg
# In short: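 Male FVB Oct1+/+ and Oct1-/- mice (8 weeks) received a single tail-vein dose of 8 mg/kg in saline. Heparinised plasma was taken by heart puncture at 15 and 30 min and at 1, 2, 3, 4, 8, 10, 24 and 48 h. Total Pt in 5 μl plasma and in urine was measured by ICP-MS. Parameters (Vss, CL, renal CL) came from two-compartment analysis.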
# [6] = test system: Oct1+/+ and Oct1-/- mice; assay: Toxicity study of CDPCP in Oct1+/+ and Oct1-/- mice; type: in vivo, mouse; conditions: for Kidney histopathological examination (affected/examined animals) / Liver histopathological examination (affected/examined animals): 24 hr after third i.v. dose; for liver-to-body-weight ratio increase compared with saline-treated mice: 120 mg/kg reduced to 90 mg/kg
# In short: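 Male Oct1+/+ and Oct1-/- mice (8 weeks, ≥9 per group) were randomised to saline or test compound. Dosing was by tail vein once weekly ×3 (120 mg/kg initially, later 90 mg/kg). Body weight was recorded three times weekly. Mice were fasted ≥16 h and killed under isoflurane 24 h after the last dose. Measures: serum ALT/AST/ALKP and liver weight. Liver and kidney were fixed in 4% paraformaldehyde, paraffin-embedded and H&E stained; affected/examined animals were counted.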
# [7] = hepatocytes from Oct1 wild-type mice, disopyramide 150 μM
# [8] = OCT1 KO mice, 1 h after IV 8 mg/kg
# [9] = OCT1 WT mice, 1 h after IV 8 mg/kg
# [10] = Oct1+/+ mice, i.v. once weekly for 3 weeks
# [11] = Oct1-/- mice, i.v. once weekly for 3 weeks
compound,measurement,setting,value
"[NH3+][Pt-2]([NH3+])([Cl])[n+]1ccccc1 (stereo not drawn) [CDPCP, cis-diammine(pyridine)chloroplatinum(II)]",uptake of platinum,[1]; HEK-mOct1 cells,1470 ± 66.6 pmol/mg protein/hr
same,"uptake of platinum, fold greater than in HEK-MOCK cells",[1]; HEK-mOct1 vs HEK-MOCK,53 fold
same,"hepatocellular uptake, wild-type as fold of Oct1-/-","[2]; 10 μM, 1 hr",2.9 fold
same,hepatocellular uptake,"[2]; hepatocytes from Oct1-/- mice, 10 μM, 1 hr",87.8 ± 7.61 pmol/mg protein/hr
same,hepatocellular uptake,"[2]; hepatocytes from Oct1-/- mice, 10 μM, 1 hr, co-incubation with disopyramide 150 μM",95.8 ± 17.6 pmol/mg protein/hr
same,hepatocellular uptake,"[2]; hepatocytes from Oct1 wild-type mice, 10 μM, 1 hr",251 ± 94.6 pmol/mg protein/hr
same,hepatocellular uptake,"[2]; hepatocytes from Oct1 wild-type mice, 10 μM, 1 hr, co-incubation with disopyramide 150 μM",55.9 ± 1.41 pmol/mg protein/hr
same,fold decrease in platinum uptake by disopyramide,[2]; [7],4.5 fold
same,"platinum-DNA adduct level, fold greater in wild-type than Oct1-/-","[3]; 10 μM, 1 h",2.4 fold
same,platinum-DNA adduct level,"[3]; hepatocytes from Oct1-/- mice, 10 μM, 1 h",0.0351 ± 0.00344 pmol/μg DNA
same,platinum-DNA adduct level,"[3]; hepatocytes from Oct1-/- mice, 10 μM, 1 h, disopyramide 150 μM",0.0338 ± 0.00798 pmol/μg DNA
same,platinum-DNA adduct level,"[3]; hepatocytes from Oct1 wild-type mice, 10 μM, 1 h",0.0857 ± 0.0232 pmol/μg DNA
same,platinum-DNA adduct level,"[3]; hepatocytes from Oct1 wild-type mice, 10 μM, 1 h, disopyramide 150 μM",0.0233 ± 0.00847 pmol/μg DNA
same,fold decrease in platinum-DNA adduct formation by disopyramide,[3]; [7],3.7 fold
same,"total platinum in plasma, fold higher in Oct1-/- than wild-type mice",[4]; 1 h after 8 mg/kg,1.3 fold
same,"Brain Absolute platinum, OCT1 WT/KO ratio",[4]; 1 h after IV 8 mg/kg,0.9
same,"Brain Normalized platinum, OCT1 WT/KO ratio",[4]; 1 h after IV 8 mg/kg,1.2
same,"Heart Absolute platinum, OCT1 WT/KO ratio",[4]; 1 h after IV 8 mg/kg,0.6**
same,"Heart Normalized platinum, OCT1 WT/KO ratio",[4]; 1 h after IV 8 mg/kg,0.8*
same,"Intestine Absolute platinum, OCT1 WT/KO ratio",[4]; 1 h after IV 8 mg/kg,2.8*
same,"Kidney Absolute platinum, OCT1 WT/KO ratio",[4]; 1 h after IV 8 mg/kg,0.7*
same,"Kidney Normalized platinum, OCT1 WT/KO ratio",[4]; 1 h after IV 8 mg/kg,1.0
same,"Liver Absolute platinum, OCT1 WT/KO ratio",[4]; 1 h after IV 8 mg/kg,2.1**
same,"Muscle Absolute platinum, OCT1 WT/KO ratio",[4]; 1 h after IV 8 mg/kg,0.8*
same,"Muscle Normalized platinum, OCT1 WT/KO ratio",[4]; 1 h after IV 8 mg/kg,1.0
same,"Plasma platinum, OCT1 WT/KO ratio",[4]; 1 h after IV 8 mg/kg,0.8**
same,Brain Absolute platinum,[4]; [8],0.487 ± 0.128 pmol/g tissue
same,Heart Absolute platinum,[4]; [8],15.4 ± 1.83 pmol/g tissue
same,Intestine Absolute platinum,[4]; [8],32.3 ± 14.2 pmol/g tissue
same,Kidney Absolute platinum,[4]; [8],44.3 ± 11.5 pmol/g tissue
same,Liver Absolute platinum,[4]; [8],38.2 ± 8.51 pmol/g tissue
same,Muscle Absolute platinum,[4]; [8],2.08 ± 0.292 pmol/g tissue
same,Plasma platinum,[4]; [8],17.2 ± 2.11 µM
same,Brain Normalized platinum,[4]; [8],0.0282 ± 0.00518 ml/g tissue
same,Heart Normalized platinum,[4]; [8],0.898 ± 0.0813 ml/g tissue
same,Intestine Normalized platinum,[4]; [8],1.84 ± 0.571 ml/g tissue
same,Kidney Normalized platinum,[4]; [8],2.47 ± 0.552 ml/g tissue
same,Liver Normalized platinum,[4]; [8],2.23 ± 0.440 ml/g tissue
same,Muscle Normalized platinum,[4]; [8],0.122 ± 0.0201 ml/g tissue
same,Brain Absolute platinum,[4]; [9],0.436 ± 0.116 pmol/g tissue
same,Heart Absolute platinum,[4]; [9],9.77 ± 1.20 pmol/g tissue
same,Intestine Absolute platinum,[4]; [9],90.9 ± 28.0 pmol/g tissue
same,Kidney Absolute platinum,[4]; [9],32.1 ± 2.93 pmol/g tissue
same,Liver Absolute platinum,[4]; [9],81.8 ± 9.31 pmol/g tissue
same,Muscle Absolute platinum,[4]; [9],1.62 ± 0.144 pmol/g tissue
same,Plasma platinum,[4]; [9],13.5 ± 1.72 µM
same,Brain Normalized platinum,[4]; [9],0.0328 ± 0.0114 ml/g tissue
same,Heart Normalized platinum,[4]; [9],0.725 ± 0.0747 ml/g tissue
same,Intestine Normalized platinum,[4]; [9],7.13 ± 2.47 ml/g tissue
same,Kidney Normalized platinum,[4]; [9],2.40 ± 0.374 ml/g tissue
same,Liver Normalized platinum,[4]; [9],6.09 ± 0.792 ml/g tissue
same,Muscle Normalized platinum,[4]; [9],0.121 ± 0.0118 ml/g tissue
same,contribution of renal clearance to total clearance of platinum from plasma,[5]; both Oct1+/+ and Oct1-/- mice,about 50%
same,"volume of distribution, Oct1 wild-type as fold of Oct1-/-",[5],1.77 fold
same,Kidney histopathological examination (affected/examined animals),[6]; OCT1+/+ mice,Normal (4/4)
same,Liver histopathological examination (affected/examined animals),[6]; OCT1+/+ mice,Severe swollen hepatocytes (3/4); Mild swollen hepatocytes(1/4)
same,Kidney histopathological examination (affected/examined animals),[6]; OCT1-/- mice,Kidney tube protein contents (3/4); kidney hyaline necrosis (1/4)
same,Liver histopathological examination (affected/examined animals),[6]; OCT1-/- mice,Mild swollen hepatocytes(1/4)
same,serum BUN levels vs saline,[6]; Oct1+/+ mice,significantly reduced
same,actual liver weight,[6]; [10],1.23 g
same,liver-to-body-weight ratio increase compared with saline-treated mice,[6]; [10],28.8%
same,serum glucose levels,"[6]; Oct1+/+ mice, vs saline",significant increase
same,total serum protein levels,"[6]; Oct1+/+ mice, vs saline",significant decrease
same,serum BUN vs saline,[6]; Oct1-/- mice,not affected
same,actual liver weight,[6]; [11],1.02 g
same,liver-to-body-weight ratio increase compared with saline-treated mice,[6]; [11],14.7%
same,serum creatinine levels vs saline,[6]; both Oct1+/+ and Oct1-/- mice,not significantly different
same,"dose resulting in significant changes in body weight, liver-to-body-weight ratio, liver function and hematology",[6]; dose-range finding toxicity study,≥ 90 mg/kg
same,histological examination of intestine,[6]; either Oct1+/+ or Oct1-/- mice,no signs of intestinal toxicity
same,"activities of ALT, AST and ALKP","[6]; either Oct1+/+ or Oct1-/- mice, i.v. once weekly for 3 weeks",not affected
same,body weight loss in Oct1-/- mice compared with Oct1+/+ mice,[6]; i.v. once weekly for 3 weeks,much greater
same,ALT,"[6]; wild-type mice, 120 mg/kg, dose-finding studies (data not shown)",significant increases
